Reference: ChEMBL document CHEMBL1123797, “Antianaphylactic benzophenones and related compounds” (1987)

What was measured:
Format in all cases: functional
Cavia porcellus [1] = species on record: Cavia porcellus; test: Inhibition of slow reacting substance of anaphylaxis (SRS-A) release from sensitized guinea pig chopped lung upon antigen challenge at 10 ug/mL
How it was run: (§1)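 Guinea pigs sensitized to ovalbumin; lungs taken 3 weeks later, perfused with Tyrode, chopped into 0.5-mm cubes. 100-mg aliquots in Tyrode were preincubated 5 min at 37 °C, then compound or Tyrode and ovalbumin (5 mg in 0.1 mL) were added. Incubation was 15 min at 37 °C with rocking, and supernatant was bioassayed. Unchallenged control gave spontaneous release. Values are % inhibition, mean of ≥4 samples; Student's t-test.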

Cavia porcellus [2] = species on record: Cavia porcellus; test: Inhibition of histamine release from sensitized guinea pig chopped lung upon antigen challenge at 10 ug/mL.; how it was run: as §1
Homo sapiens [3] = species on record: Homo sapiens; test: Inhibition of Histamine mediator release form passively sensitized human lung upon antigen challenge at 1 ug/mL dose
How it was run: (§2)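 Healthy human lung from carcinoma surgery was chopped into 0.5-mm cubes and passively sensitized 18 h at 18 °C with atopic serum from cocksfoot-pollen-allergic patients. Tissue was preincubated 5 min with compound, challenged with pollen extract (0.1 mL, 1000 noon units) and incubated as for guinea pig lung. Supernatant was bioassayed on guinea pig ileum, with mepyramine-treated (0.4 μg/mL) ileum for SRS-A. Values are % inhibition of mediator release.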

Homo sapiens [4] = species on record: Homo sapiens; test: Inhibition of Slow reacting substance of anaphylaxis (SRS-A) mediator release form passively sensitized human lung upon antigen challenge at 1 ug/mL dose; how it was run: as §2
Homo sapiens [5] = species on record: Homo sapiens; test: Inhibition of Histamine mediator release form passively sensitized human lung upon antigen challenge at 10 ug/mL dose; how it was run: as §2
Homo sapiens [6] = species on record: Homo sapiens; test: Inhibition of Slow reacting substance of anaphylaxis (SRS-A) mediator release form passively sensitized human lung upon antigen challenge at 10 ug/mL dose; how it was run: as §2
Cavia porcellus [7] = test: Mean collapse time after pretreatment with compound and mepyramine divided by mean collapse time of mepyramine-dosed control animals at 50 mg/kg po dose
How it was run: (§3)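 Modified Herxheimer test in conscious sensitized guinea pigs, 4-5 per group. Compound was given orally at 25, 50 or 100 mg/kg 2 or 4 h before antigen challenge. Some groups also received mepyramine 0.5 mg/kg sc 0.5 h before challenge. D = mean collapse time of treated/untreated controls; M+D = mean collapse time of compound+mepyramine/mepyramine-dosed controls.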

Cavia porcellus [8] = test: Time of dosing of compound before antigen challenge in conscious sensitized guinea pig at 50 mg/kg po dose; details: dose 50 mg/kg; how it was run: as §3
Cavia porcellus [9] = test: Mean collapse time after pretreatment with compound divided by mean collapse time of untreated control animals at 50 mg/kg po dose; how it was run: as §3

SMILES	Inhibition (Cavia porcellus [1])	Inhibition (Cavia porcellus [2])	further results
Cc1ccc(O)c(/C(=N\O)c2ccc(Cl)cc2)c1	32%	25%	
CCc1ccc(S(C)(=O)=O)c(C(=O)c2ccc(C)cc2)c1	11%		
CCc1ccc([S+](C)[O-])c(C(=O)c2ccc(C)cc2)c1 (centres undefined)	40%	3%	Inhibition (Homo sapiens [3]): 0%; Inhibition (Homo sapiens [4]): 75%; Inhibition (Homo sapiens [5]): 0%; Inhibition (Homo sapiens [6]): 100%
CCc1ccc(/C(=N/O)c2ccc(Cl)cc2)c(O)c1	0%		
CCc1ccc(C(O)c2ccc(F)cc2)c(O)c1 (centres undefined)	34%	5%	
CCCc1cccc(C(=O)c2ccc(Cl)cc2)c1O	0%		
Cc1cccc(/C(=N/O)c2ccccc2)c1O	0%		Inhibition (Homo sapiens [3]): 8%; Inhibition (Homo sapiens [4]): 39%; Inhibition (Homo sapiens [5]): 15%; Inhibition (Homo sapiens [6]): 62%
Cc1cccc(/C(=N/O)c2ccc(Cl)cc2)c1O	52%	52%	
O=C(c1ccccc1)c1ccccc1O	0%		
CCc1cc([S+]([O-])c2ccc(C)cc2)c(O)cc1Cl (centres undefined)	5%		
CCc1ccc(C(=O)c2cccc(F)c2)c(O)c1	26%		
CCc1cc(CC)c(O)c(C(=O)c2ccc(Cl)cc2)c1	38%	9%	
CCc1cccc(C(=O)c2ccc(Cl)cc2)c1O	2%		
Cc1ccc(C(=O)c2ccc(F)cc2)c(O)c1	10%		
Cc1cccc(C(=O)c2ccc(Cl)cc2)c1O	36%	6%	Inhibition (Homo sapiens [4]): 100%; Inhibition (Homo sapiens [5]): 0%; Inhibition (Homo sapiens [6]): 100%
CCCc1cccc(C(=O)c2ccccc2)c1O	0%		
CCc1ccc(O)c(C(=O)c2cccc3ccccc23)c1	0%		
CCc1ccc(O)c(C(=O)c2ccc(F)cc2)c1	1%		
Cc1ccc(O)c(C(=O)c2ccccc2)c1	39%	78%	
CCc1ccc([S+](C)[O-])c(C(=O)c2ccc(Cl)cc2)c1 (centres undefined)	36%	1%	
CCc1ccc(O)c(C(=O)c2ccc(Br)cc2)c1	10%		
CC(=O)c1ccc(O)c(C(=O)c2ccc(Cl)cc2)c1	49%	61%	

SMILES	Inhibition (Cavia porcellus [1])	Inhibition (Cavia porcellus [2])	further results
CCc1ccc(OC)c(C(=O)c2ccc([N+](=O)[O-])cc2)c1	0%		Activity (Cavia porcellus [7]): 2.1; Time (Cavia porcellus [8]): 2 h; Activity (Cavia porcellus [9]): 0.8
Cc1ccc(C(=O)c2ccc(Cl)cc2)c(O)c1	0%		
CCc1ccc(O)c(C(=O)c2cccc(Cl)c2)c1	0%		
CCc1ccc(O)c(C(=O)c2ccccc2)c1	22%		Activity (Cavia porcellus [7]): 1.2; Time (Cavia porcellus [8]): 2 h; Activity (Cavia porcellus [9]): 2.5
CCc1cccc(C(=O)c2ccccc2)c1O	37%	92%	
Cc1ccc(/C(=N/O)c2ccc(Cl)cc2)c(O)c1	0%		
CCCc1ccc(O)c(/C(=N/O)c2ccc(Cl)cc2)c1	8%		
CCc1ccc(O)c(/C(=N/O)c2ccc(Cl)c(Cl)c2)c1	2%		
CCCCc1ccc(O)c(C(=O)c2ccc(Cl)cc2)c1	0%		
CCc1ccc(C(=O)c2ccc(Cl)cc2)c(O)c1	8%		
CCCc1ccc(O)c(C(=O)c2ccc(Cl)cc2)c1	0%		
CCc1ccc(OC(C)=O)c(C(=O)c2ccc(Cl)cc2)c1	28%		
CCc1ccc(OC(=O)c2ccccc2)c(C(=O)c2ccc(Cl)cc2)c1	71%	32%	
CCc1ccc(OC)c(C(=O)c2ccncc2)c1	0%		
C=C(c1ccc(Cl)cc1)c1cc(CC)ccc1O	3%		
CCc1ccc(O)c(C(=O)c2ccco2)c1	32%	0%	
CCc1ccc(O)c(C(O)c2ccccc2)c1 (centres undefined)	37%	7%	
CCc1ccc(C(=O)c2ccc(F)cc2)c(OC(C)=O)c1	9%		
CCc1ccc(O)c(C(O)c2ccc(Cl)cc2)c1 (centres undefined)	5%		
C=C(c1ccccc1)c1cc(CC)ccc1O	24%		
CCc1ccc(O)c(Cc2ccc(Cl)cc2)c1	39%	17%	
CCc1ccc(SC)c(C(O)c2ccc(Cl)cc2)c1 (centres undefined)	11%		

SMILES	Inhibition (Cavia porcellus [1])	Inhibition (Cavia porcellus [2])	further results
CCc1ccc(O)c(C(=O)c2ccccc2Cl)c1	14%		
CCc1ccc(OC)c(C(O)c2ccc(C)cc2)c1 (centres undefined)	28%		
CCc1ccc(O)c(C(=O)c2cccn2C)c1	0%		Activity (Cavia porcellus [7]): 2.3; Time (Cavia porcellus [8]): 2 h; Activity (Cavia porcellus [9]): 1.2
CCc1ccc(SC)c(C(=O)c2ccc(Cl)cc2)c1	29%		Activity (Cavia porcellus [7]): 2.3; Activity (Cavia porcellus [9]): 0.6
CCc1ccc(O)c(Sc2ccc(Cl)cc2)c1	31%	31%	
CCc1ccc(O)c(/C(=N/O)c2ccc(Cl)cc2)c1	51%	28%	Inhibition (Homo sapiens [3]): 0%; Inhibition (Homo sapiens [4]): 93%; Inhibition (Homo sapiens [5]): 0%; Inhibition (Homo sapiens [6]): 91%
CCc1ccc(O)c(C(=O)c2cccc(C#N)c2)c1	21%		
CCc1ccc(OC(C)=O)c(C(=O)c2ccc(C)cc2)c1	49%	9%	
CCc1ccc(O)c(C(=O)c2ccc(C)cc2)c1	76%	53%	
CCc1ccc(Cc2ccc(F)cc2)c(O)c1	34%	33%	
CCc1ccc(O)c(C(=O)c2ccncc2)c1	0%		
CCc1ccc(/C(=N/O)c2ccc(F)cc2)c(O)c1	33%	46%	
C=C(c1ccc(F)cc1)c1ccc(CC)cc1O	32%	0%	
CCc1ccc(O)c(C(=O)c2ccc(C)s2)c1	28%		
CCc1ccc(O)c(C(=O)c2ccc(Cl)s2)c1	21%		
Cc1ccc(O)c(C(=O)c2ccc(Cl)cc2)c1	46%	0%	
CCc1ccc(O)c(C(O)c2ccc([N+](=O)[O-])cc2)c1 (centres undefined)	33%	0%	
Cc1cccc(C(=O)c2ccccc2)c1O	0%		
CCc1ccc(OC)c(C(OC)c2ccc(Cl)cc2)c1 (centres undefined)	32%	22%	
CCc1ccc(O)c(C(=O)c2ccc(Cl)c(Cl)c2)c1	0%		
CCc1cccc(/C(=N/O)c2ccccc2)c1O	13%		
CCc1ccc(O)c(C(=O)c2ccc([N+](=O)[O-])cc2)c1	5%		

SMILES	Inhibition (Cavia porcellus [1])	Inhibition (Cavia porcellus [2])	further results
CCc1ccc([S+](C)[O-])c(C(=O)c2ccc(F)cc2)c1 (centres undefined)	42%	9%	
CCc1ccc(O)c(/C(=N/O)c2ccc(Cl)cc2Cl)c1	0%		
CCc1ccc(O)c(C(=O)c2ccc3ccccc3c2)c1	2%		
CCc1ccc(S(C)(=O)=O)c(C(=O)c2ccc(Cl)cc2)c1	17%		
CCc1ccc(SC)c(C(=O)c2ccccc2)c1	52%	19%	
O=C(c1ccc(Cl)cc1)c1ccccc1O	0%		
CCc1ccc(O)c(Cc2ccc(C)cc2)c1	0%		
CCc1ccc(SC)c(C(=O)c2ccc(F)cc2)c1	31%	14%	
CCc1cccc(C(=O)c2ccc(Cl)cc2Cl)c1O	44%	8%	Inhibition (Homo sapiens [3]): 20%; Inhibition (Homo sapiens [4]): 85%; Inhibition (Homo sapiens [5]): 60%; Inhibition (Homo sapiens [6]): 100%
CCc1ccc(OC)c(C(=O)c2cc[n+]([O-])cc2)c1	0%		
CCc1ccc(C(=O)O)c(C(=O)c2ccc(Cl)cc2)c1	20%		
CCc1ccc(OC)c(C(=O)c2ccccn2)c1	0%		
CCc1ccc(O)c(C(=O)c2ccccn2)c1	30%	5%	
CCc1ccc(O)c(Sc2ccccc2)c1	0%		
CCc1ccc(O)c(Cc2ccccc2)c1	36%	0%	Activity (Cavia porcellus [7]): 1.6; Activity (Cavia porcellus [9]): 3
CCc1ccc(O)c(C(=O)c2cccnc2)c1	27%		
CCc1ccc(O)c([S+]([O-])c2ccccc2)c1 (centres undefined)	36%	36%	
CCc1ccc(S(C)(=O)=O)c(C(=O)c2ccc(F)cc2)c1	27%		
CCc1ccc(S(C)(=O)=O)c(C(=O)c2ccccc2)c1	35%	13%	
CCc1ccc(SC)c(C(=O)c2ccc(C)cc2)c1	32%	0%	
Cc1ccc(O)c(/C(=N/O)c2ccc(Cl)cc2)c1	40%	59%	
CCc1ccc(O)c(C(=O)c2ccc(Cl)cc2Cl)c1	0%		
